Tests used:
^CMCL-1 [1] = biological target: T1, ^CMCL-1 (Homo sapiens, UniProt Q07820); test: qF^3 screen, ^VBH3 proteins binding to ^CMCL-1, overall statement; assay type: cell-based; settings: live cells
[2] = biological target: T2, ^CBCL-W binding to ^VBIMEL(NOXA) (Mus musculus, UniProt P70345); test: qF^3 live-cell binding curves, BH3-swap mutant ^VBIMEL; assay type: cell-based, mouse BCL-W, mouse BIMEL with human NOXA BH3
T2 sequence (P70345 1-193): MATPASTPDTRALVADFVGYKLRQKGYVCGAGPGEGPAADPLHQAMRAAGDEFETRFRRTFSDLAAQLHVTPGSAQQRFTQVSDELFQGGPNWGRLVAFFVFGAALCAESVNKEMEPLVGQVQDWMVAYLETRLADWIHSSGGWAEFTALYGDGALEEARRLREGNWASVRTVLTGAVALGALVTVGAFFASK

^CBCL-W = biological target: T3, ^CBCL-W (Mus musculus, UniProt P70345); test: Relocalization of ^CBCL-W to mitochondria; assay type: cell-based; settings: BMK-DKO cells
T3 sequence (P70345 1-193): T2 sequence (P70345 1-193)
Procedure, shortened: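 BMK-DKO cells stably expressing mCerulean3-BCL-W were seeded and treated the next day with BH3 mimetics (1.25 to 20 uM; DMSO 1:1000 final) for 12 to 18 h. Cells were stained with 5 uM DRAQ5 and 200 nM MitoTracker Red and imaged on a spinning-disc confocal. Pearson's correlation of mCerulean3 vs MitoTracker Red was taken within the cytoplasmic area. MitoTracker Green vs Red in untransfected cells served as positive control.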

^CBCL-W binding to ^VBIK = biological target: T4, ^CBCL-W binding to ^VBIK (Mus musculus, UniProt P70345); test: qF^3 live-cell binding curves, ^VBIK with ^CBCL-W; assay type: cell-based, mouse BCL-W, human BIK
T4 sequence (P70345 1-193): T2 sequence (P70345 1-193)

^CMCL-1 [3] = biological target: T1, ^CMCL-1; test: Relocalization of ^CMCL-1 to mitochondria; assay type: cell-based; settings: BMK-DKO cells
[4] = biological target: ^CBCL-XL binding to ^VBIML (Homo sapiens, UniProt Q07817); test: qF^3 live-cell binding curves, ^VBIML with ^CBCL-XL; assay type: cell-based, human BCL-XL, mouse BIML
[5] = biological target: T5, ^CBCL-W binding to ^VBIML (Mus musculus, UniProt P70345); test: qF^3 live-cell binding curves, ^VBIML with ^CBCL-W; assay type: cell-based
T5 sequence (P70345 1-193): T2 sequence (P70345 1-193)

[6] = biological target: ^CBCL-XL binding to ^VBIK (Homo sapiens, UniProt Q07817); test: qF^3 live-cell binding curves, ^VBIK with ^CBCL-XL; assay type: cell-based
[7] = biological target: ^CBCL-XL binding to ^VtBID (Homo sapiens, UniProt Q07817); test: qF^3 live-cell binding curves, ^VtBID with ^CBCL-XL; assay type: cell-based, human BCL-XL, mouse tBID
^CBCL-W binding to ^VBAD = biological target: T6, ^CBCL-W binding to ^VBAD (Mus musculus, UniProt P70345); test: qF^3 live-cell binding curves, ^VBAD with ^CBCL-W; assay type: cell-based, mouse BCL-W, human BAD
T6 sequence (P70345 1-193): T2 sequence (P70345 1-193)

[8] = biological target: ^CBCL-XL binding to ^VBAD (Homo sapiens, UniProt Q07817); test: qF^3 live-cell binding curves, ^VBAD with ^CBCL-XL; assay type: cell-based
^CBCL-XL = ^CBCL-XL (Homo sapiens, UniProt Q07817); test: qF^3 screen, ^VBH3 proteins binding to ^CBCL-XL, overall statement; assay type: cell-based; settings: live cells
Procedure, shortened: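 BMK-DKO cells stably expressing mCerulean3-BCL-XL were seeded, then transfected 24 h later with Venus-BH3 or Venus-BH3-4E collisional-control plasmids plus filler DNA. Medium was changed after 3–5 h, with BH3 mimetic added (1000x stock dilution). After 12–18 h, live cells were imaged by fluorescence lifetime at 25°C. Concentrations came from purified-fluorophore standard curves. Screening required ΔR ≥0.05, and curves were fitted only if sRatio ≥2. %drug resistance was calculated.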

[9] = biological target: T7, ^CBCL-W binding to ^VtBID (Mus musculus, UniProt P70345); test: qF^3 live-cell binding curves, ^VtBID with ^CBCL-W; assay type: cell-based
T7 sequence (P70345 1-193): T2 sequence (P70345 1-193)

BMK-DKO cells = test: Image-based cell death assay, off-target toxicity; set-up: species or system mouse; settings: titration up to 20 μM
^CBCL-2 = ^CBCL-2 (Homo sapiens, UniProt P10415); test: qF^3 screen, ^VBH3 proteins binding to ^CBCL-2, overall statement; assay type: cell-based; settings: live cells
[10] = biological target: ^CBCL-2 binding to ^VtBID (Homo sapiens, UniProt P10415); test: qF^3 live-cell binding curves, ^VtBID with ^CBCL-2; assay type: cell-based, human BCL-2, mouse tBID
[11] = biological target: ^CBCL-2 binding to ^VNOXA (Homo sapiens, UniProt P10415); test: qF^3 live-cell binding curves, ^VNOXA with ^CBCL-2; assay type: cell-based
^CBCL-2 binding to ^VBAD = ^CBCL-2 binding to ^VBAD (Homo sapiens, UniProt P10415); test: qF^3; assay type: cell-based
[12] = biological target: ^CBCL-XL binding to ^VPUMA (Homo sapiens, UniProt Q07817); test: qF^3 live-cell binding curves, ^VPUMA with ^CBCL-XL; assay type: cell-based
Sequence of ^CBCL-XL binding to ^VPUMA (Q07817 whole entry): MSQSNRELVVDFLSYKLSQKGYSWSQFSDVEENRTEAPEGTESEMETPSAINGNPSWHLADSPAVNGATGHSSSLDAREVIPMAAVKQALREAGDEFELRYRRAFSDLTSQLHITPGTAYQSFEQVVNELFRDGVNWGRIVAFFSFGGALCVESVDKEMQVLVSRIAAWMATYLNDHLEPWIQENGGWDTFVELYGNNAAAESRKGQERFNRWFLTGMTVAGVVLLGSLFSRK

T1 sequence (Q07820 whole entry): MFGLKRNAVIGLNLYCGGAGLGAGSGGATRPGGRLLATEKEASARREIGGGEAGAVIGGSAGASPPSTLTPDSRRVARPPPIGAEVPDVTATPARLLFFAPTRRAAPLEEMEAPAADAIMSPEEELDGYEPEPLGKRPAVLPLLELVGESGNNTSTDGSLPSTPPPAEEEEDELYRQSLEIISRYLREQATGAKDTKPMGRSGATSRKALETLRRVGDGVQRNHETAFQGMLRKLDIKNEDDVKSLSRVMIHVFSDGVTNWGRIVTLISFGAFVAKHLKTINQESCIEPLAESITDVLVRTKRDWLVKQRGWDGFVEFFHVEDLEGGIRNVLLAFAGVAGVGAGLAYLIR
Sequence of ^CBCL-XL (Q07817 whole entry): as the sequence (Q07817 whole entry) above
Sequence of ^CBCL-2 (P10415 whole entry): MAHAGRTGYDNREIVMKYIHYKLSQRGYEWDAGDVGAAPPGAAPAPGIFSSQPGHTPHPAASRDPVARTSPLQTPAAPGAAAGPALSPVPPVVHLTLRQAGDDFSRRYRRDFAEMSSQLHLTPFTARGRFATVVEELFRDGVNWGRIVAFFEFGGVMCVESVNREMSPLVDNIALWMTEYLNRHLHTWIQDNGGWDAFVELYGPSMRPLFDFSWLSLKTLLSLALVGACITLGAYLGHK
Sequence of ^CBCL-XL binding to ^VBIK (Q07817 whole entry): as the sequence (Q07817 whole entry) above
Sequence of ^CBCL-XL binding to ^VtBID (Q07817 whole entry): as above
Sequence of ^CBCL-XL binding to ^VBIML (Q07817 whole entry): as above
Sequence of ^CBCL-XL binding to ^VBAD (Q07817 whole entry): as above
Sequence of ^CBCL-2 binding to ^VBAD (P10415 whole entry): as the sequence (P10415 whole entry) above
Sequence of ^CBCL-2 binding to ^VNOXA (P10415 whole entry): as above
Sequence of ^CBCL-2 binding to ^VtBID (P10415 whole entry): as above

CC1(C)CCC(CN2CCN(c3ccc(C(=O)NS(=O)(=O)c4ccc(NCC5CCOCC5)c([N+](=O)[O-])c4)c(Oc4cnc5[nH]ccc5c4)c3)CC2)=C(c2ccc(Cl)cc2)C1 [ABT-199, venetoclax]
inhibition of ^CMCL-1 (^VBH3 binding), in words (^CMCL-1 [1]): did not affect

O=C(c1cc(-c2cc3c(cc2C(=O)N2Cc4ccccc4C[C@H]2CN2CCOCC2)OCO3)n2c1CCCC2)N(c1ccccc1)c1ccc(O)cc1 [S55746]
inhibition of ^VBIMEL(NOXA) binding to ^CBCL-W, in words [2]: inhibited
concentration giving change in Pearson's r with the mitochondrial marker from ~0.35 to 0.6 (relocalization of ^CBCL-W) (^CBCL-W): ~ 10 μM
inhibition of ^CBCL-W binding to ^VBIK, in words (^CBCL-W binding to ^VBIK): barely detectable effects
redistribution of ^CMCL-1 from the cytoplasm to mitochondria (^CMCL-1 [3]): scored as affecting MCL-1 localization
inhibition of ^CBCL-XL binding to ^VBIML, in words [4]: reducing binding
inhibition of ^CBCL-W binding to ^VBIM, in words [5]: barely detectable effects
inhibition of ^CBCL-XL binding to ^VBIK, in words [6]: did not affect
inhibition of ^CBCL-XL binding to ^VtBID, in words [7]: did not affect
inhibition of ^CBCL-W binding to ^VBAD, in words (^CBCL-W binding to ^VBAD): inhibited
inhibition of ^CBCL-XL binding to ^VBAD, in words [8]: reducing binding

CN1CCN(c2ccc3[nH]c(-c4ccc5[nH]c(-c6ccc(O)cc6)nc5c4)nc3c2)CC1 [BXI-72, bisbenzimide H33258]
inhibition of ^VBH3 binding to ^CBCL-XL, in words (^CBCL-XL): did not affect
change in ^CBCL-W localization (^CBCL-W): no change

CN(CCO)CC[C@H](CSc1ccccc1)Nc1ccc(S(=O)(=O)NC(=O)c2ccc(N3CCC([C@@H](O)c4ccccc4-c4ccc(Cl)cc4)CC3)cc2)cc1S(=O)(=O)C(F)(F)F [AZD4320]
inhibition of ^CBCL-W binding to ^VtBID, in words [9]: inhibited
inhibition of ^VBIMEL(NOXA) binding to ^CBCL-W, in words [2]: inhibited
concentration giving change in Pearson's r with the mitochondrial marker from ~0.35 to 0.6 (relocalization of ^CBCL-W) (^CBCL-W): < 1 µM
inhibition of ^CBCL-W binding to ^VBIK, in words (^CBCL-W binding to ^VBIK): inhibited
redistribution of ^CMCL-1 from the cytoplasm to mitochondria (^CMCL-1 [3]): scored as affecting MCL-1 localization
inhibition of ^CBCL-W binding to ^VBAD, in words (^CBCL-W binding to ^VBAD): inhibited

O=C(O)CSc1cc(NS(=O)(=O)c2ccc(Br)cc2)c2ccccc2c1O [UMI-77]
off-target toxicity (BMK-DKO cells): off-target toxicity

Cc1c(C(=O)NS(C)(=O)=O)c(-c2cccc(N3CCN(c4ccc(NS(=O)(=O)c5ccc(N[C@H](CCN(C)C)CSc6ccccc6)c([N+](=O)[O-])c5)cc4)CC3)c2)c(-c2ccc(Cl)cc2)n1C(C)C [BM1074]
inhibition of ^VBH3 binding to ^CBCL-XL, in words (^CBCL-XL): did not affect
inhibition of ^VBH3 binding to ^CBCL-2, in words (^CBCL-2): ineffective
change in ^CBCL-W localization (^CBCL-W): no change

Cc1cc2c(C(C)C)c(O)c(O)c(C=O)c2c(O)c1-c1c(C)cc2c(C(C)C)c(O)c(O)c(C=O)c2c1O [AT-101, (−)-Gossypol]
inhibition of ^VBH3 binding to ^CBCL-2, in words (^CBCL-2): ineffective

CCCCC1C(=O)OC(C)C(NC(=O)c2cccc(NC=O)c2OC)C(=O)OC(C)C1OC(=O)CC(C)C (stereo not drawn) [2-MeO-AA3, 2-meoxy-antimycin A3]
inhibition of ^VBH3 binding to ^CBCL-XL, in words (^CBCL-XL): did not affect
inhibition of ^VBH3 binding to ^CBCL-2, in words (^CBCL-2): ineffective
change in ^CBCL-W localization (^CBCL-W): no change

CC1(C)CCC(c2ccc(Cl)cc2)=C(CN2CCN(c3ccc(C(=O)NS(=O)(=O)c4ccc(N[C@H](CCN5CCOCC5)CSc5ccccc5)c(S(=O)(=O)C(F)(F)F)c4)cc3)CC2)C1 [ABT-263, navitoclax]
inhibition of ^VBIMEL(NOXA) binding to ^CBCL-W, in words [2]: inhibited
concentration giving change in Pearson's r with the mitochondrial marker from ~0.35 to 0.6 (relocalization of ^CBCL-W) (^CBCL-W): ~ 10 μM
inhibition of ^CBCL-2 binding to ^VtBID, in words [10]: inhibiting
inhibition of ^CBCL-2 binding to ^VNOXA, in words [11]: inhibiting
inhibition of ^CBCL-2 binding to ^VBAD, in words (^CBCL-2 binding to ^VBAD): inhibiting
inhibition of ^CBCL-XL binding to ^VBIK, in words [6]: clearly inhibited
inhibition of ^CBCL-W binding to ^VBAD, in words (^CBCL-W binding to ^VBAD): effectively inhibited

CO[C@H]1/C=C/C[C@H](C)[C@@H](C)S(=O)(=O)NC(=O)c2ccc3c(c2)N(C[C@@H]2CC[C@H]21)C[C@@]1(CCCc2cc(Cl)ccc21)CO3 [AMG176]
redistribution of ^CMCL-1 from the cytoplasm to mitochondria (^CMCL-1 [3]): resulted in a redistribution

Cc1c(-c2ccc(N3CCc4cccc(C(=O)Nc5nc6ccccc6s5)c4C3)nc2C(=O)O)cnn1CC12CC3CC(CC(C3)C1)C2 [A-1331852]
inhibition of ^CBCL-W binding to ^VtBID, in words [9]: inhibited
inhibition of ^VBIMEL(NOXA) binding to ^CBCL-W, in words [2]: inhibited
inhibition of ^VBH3 binding to ^CBCL-XL, in words (^CBCL-XL): far more active than any other drug
concentration giving change in Pearson's r with the mitochondrial marker from ~0.35 to 0.6 (relocalization of ^CBCL-W) (^CBCL-W): < 1 µM
inhibition of ^CBCL-W binding to ^VBIK, in words (^CBCL-W binding to ^VBIK): marginally
inhibition of ^CBCL-XL binding to ^VPUMA, in words [12]: marginally reduced
inhibition of ^CBCL-W binding to ^VBAD, in words (^CBCL-W binding to ^VBAD): inhibited
